Data: ChEMBL document CHEMBL3808276, “Identification of Adenine and Benzimidazole Nucleosides as Potent Human Concentrative Nucleoside Transporter 2 Inhibitors: Potential Treatment for Hyperuricemia and Gout” (J Med Chem, 2016)
≈ marks a conversion by molar mass, not a printed value. Calls of active or inactive are those of the source. The calls are words filed in the database; no cut-off is given here.

Key:
[1] = target: T1, Sodium/nucleoside cotransporter 2 (Rattus norvegicus, UniProt Q62773); assay: Inhibition of rat CNT2 expressed in African green monkey COS7 cells assessed as reduction of [14C]-inosine uptake by liquid scintillation counting analysis; assay type: cell-based, COS-7
T1 sequence (Q62773 whole entry): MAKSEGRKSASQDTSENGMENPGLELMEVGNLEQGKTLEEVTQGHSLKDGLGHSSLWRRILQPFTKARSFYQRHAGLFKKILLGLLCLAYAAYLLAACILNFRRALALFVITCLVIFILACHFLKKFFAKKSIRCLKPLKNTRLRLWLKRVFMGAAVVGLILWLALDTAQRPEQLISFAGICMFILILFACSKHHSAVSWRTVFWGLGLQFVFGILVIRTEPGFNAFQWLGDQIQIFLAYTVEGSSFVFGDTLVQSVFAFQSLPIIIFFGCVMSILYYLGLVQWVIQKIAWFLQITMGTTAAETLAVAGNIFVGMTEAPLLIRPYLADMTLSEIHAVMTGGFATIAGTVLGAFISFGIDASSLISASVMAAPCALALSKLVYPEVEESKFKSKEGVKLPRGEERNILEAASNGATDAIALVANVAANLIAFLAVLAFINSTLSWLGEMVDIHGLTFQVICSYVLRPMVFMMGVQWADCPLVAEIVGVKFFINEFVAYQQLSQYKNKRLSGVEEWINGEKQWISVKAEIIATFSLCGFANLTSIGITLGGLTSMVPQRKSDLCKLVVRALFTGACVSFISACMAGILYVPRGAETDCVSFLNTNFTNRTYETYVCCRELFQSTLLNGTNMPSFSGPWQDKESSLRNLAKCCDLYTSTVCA
How it was run: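 rCNT2 transiently expressed in COS-7 cells, used 2 days post-transfection. 10 µM [14C]inosine uptake at 37 °C for 30 min in the presence of 10 µM NBMPR. Uptake run with Na+ or with choline replacing Na+, pH 7.4; the Na+-dependent difference defined 100% transport. Scintillation read-out; IC50 by nonlinear regression, ≥3 independent runs.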

[2] = target: T2, Sodium/nucleoside cotransporter 2 (Homo sapiens, UniProt O43868); assay: Inhibition of human CNT2 expressed in African green monkey COS7 cells assessed as reduction of [14C]-inosine uptake by liquid scintillation counting analysis; assay type: cell-based, COS-7
T2 sequence (O43868 whole entry): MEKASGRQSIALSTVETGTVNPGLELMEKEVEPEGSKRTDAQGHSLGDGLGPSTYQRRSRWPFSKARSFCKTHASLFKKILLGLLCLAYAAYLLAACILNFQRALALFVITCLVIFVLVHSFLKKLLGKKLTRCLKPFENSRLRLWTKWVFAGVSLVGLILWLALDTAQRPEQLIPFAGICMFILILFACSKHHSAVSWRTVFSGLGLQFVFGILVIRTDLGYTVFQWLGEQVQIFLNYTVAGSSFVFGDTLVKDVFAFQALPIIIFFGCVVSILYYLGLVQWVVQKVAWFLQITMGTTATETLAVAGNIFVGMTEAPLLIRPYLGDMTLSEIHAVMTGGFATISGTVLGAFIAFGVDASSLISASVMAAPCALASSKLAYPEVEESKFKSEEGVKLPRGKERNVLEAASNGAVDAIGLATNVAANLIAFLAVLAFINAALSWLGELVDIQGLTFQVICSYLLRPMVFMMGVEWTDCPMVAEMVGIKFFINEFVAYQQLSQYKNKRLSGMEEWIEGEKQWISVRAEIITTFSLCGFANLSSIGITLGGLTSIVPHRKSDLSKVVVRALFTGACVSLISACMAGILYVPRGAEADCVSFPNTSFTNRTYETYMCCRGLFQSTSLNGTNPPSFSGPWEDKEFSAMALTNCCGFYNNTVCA
How it was run: (§1)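 COS-7 cells transiently transfected with hCNT2 in pCI-neo, assayed after 2 days. Pretreated in Na+-free choline buffer, 37 °C, 2×10 min. Uptake of 10 µM [14C]inosine for 30 min at 37 °C with 10 µM NBMPR, ±Na+, pH 7.4. Na+-dependent uptake set as 100%; lysate counted by scintillation. IC50 by nonlinear regression, ≥3 experiments; top concentration 100 µM.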

[3] = target: T3, Sodium/nucleoside cotransporter 2 (Rattus norvegicus) (UniProt Q62773); assay: Inhibition of rat CNT2 expressed in African green monkey COS7 cells assessed as reduction of [14C]-inosine uptake at 100 uM by liquid scintillation counting analysis; assay type: cell-based; conditions: COS-7
T3 sequence (whole entry): T1 sequence (Q62773 whole entry)

[4] = target: T3, Sodium/nucleoside cotransporter 2 (Rattus norvegicus); assay: Inhibition of rat CNT2 expressed in African green monkey COS7 cells assessed as reduction of [14C]-inosine uptake at 1000 uM by liquid scintillation counting analysis; assay type: cell-based; conditions: COS-7
How it was run: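 rCNT2 cDNA in pCI-neo, transiently transfected into COS-7 cells and assayed 2 days later. Cells were pre-incubated twice for 10 min at 37 °C in Na+-free choline buffer, pH 7.4. Uptake of 10 µM [14C]/unlabeled inosine ran 30 min at 37 °C with 10 µM NBMPR. Na+-dependent uptake (Na+ minus choline buffer) was set as 100%, and percent inhibition was taken at 1000 µM.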

[5] = target: T4, Sodium/nucleoside cotransporter 2 (Homo sapiens) (UniProt O43868); assay: Inhibition of human CNT2 expressed in African green monkey COS7 cells assessed as reduction of [14C]-inosine uptake at 100 uM by liquid scintillation counting analysis; assay type: cell-based; conditions: COS-7; how it was run: as §1
T4 sequence (whole entry): T2 sequence (O43868 whole entry)

[6] = Solubility of compound in JP2 at pH 6.8 after 1 hr at 37 degC; assay type: physicochemical; conditions: JP2, pH 6.8
How it was run: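 Solubility measured in JP2, a 1:1 mix of pH 6.8 phosphate buffer and water, after incubation for 1 h at 37 °C.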

[7] = tested on: Rattus norvegicus; assay: Suppression of adenosine/inosine/guanosine mixture-induced elevation of uric acid level in potassium oxonate-treated Sprague-Dawley rat plasma at 50 mg/kg, po measured after 1 hr by phosphotungstic acid method; assay type: functional
How it was run: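 Male SD rats, 5 weeks old, fasted overnight, given potassium oxonate 100 mg/kg sc. After 1 h, a purine mix (adenosine:inosine:guanosine 1:1:1, 50 mg/kg) was given orally together with the test compound (50, or 0.1–10 mg/kg). Aortic blood taken 1 h later under anesthesia; plasma uric acid measured by phosphotungstic acid method. Mean ± SEM; Student's t or Dunnett's test.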

| Compound | IC50 [1] | IC50 [2] | inhibition [3] | inhibition [4] | inhibition [5] | solubility at 1 h [6] | Activity [7] |
| --- | --- | --- | --- | --- | --- | --- | --- |
| NC(=O)COc1cc(CNc2nc3c(N)ncnc3n2[C@@H]2O[C@H](CO)[C@@H](O)[C@H]2O)ccc1-c1ccccc1 | > 100 µM | 5.5 µM | < 5% |  |  |  |  |
| CC(C)Oc1cc(-c2ccccc2)ccc1CNc1nc2c(N)ncnc2n1[C@@H]1O[C@H](CO)[C@@H](O)[C@H]1O |  | 9.3 µM | inactive |  |  |  |  |
| CCCOc1cc(-c2ccccc2)ccc1CNc1nc2c(N)ncnc2n1[C@@H]1O[C@H](CO)[C@@H](O)[C@H]1O |  |  | inactive |  | inactive |  |  |
| Nc1ncnc2c1nc(NCc1ccc(-c3ccccc3)c(OCCCO)c1)n2[C@@H]1O[C@H](CO)[C@@H](O)[C@H]1O | 45.1 µM | 1.1 µM |  |  |  |  |  |
| Nc1ncnc2c1nc(NCc1ccc(-c3ccccc3)c(O)c1)n2[C@@H]1O[C@H](CO)[C@@H](O)[C@H]1O |  | 1.2 µM | inactive |  |  |  |  |
| CCCOc1cc(CNc2nc3c(N)ncnc3n2[C@@H]2O[C@H](CO)[C@@H](O)[C@H]2O)ccc1-c1ccccc1 |  | 5.2 µM | inactive |  |  |  |  |
| COc1cc(-c2ccccc2)ccc1CNc1nc2c(N)ncnc2n1[C@@H]1O[C@H](CO)[C@@H](O)[C@H]1O |  | 1.1 µM | inactive |  |  | 4 µg/mL (≈ 8.36 µM) |  |
| Nc1ncnc2c1nc(NCc1ccc(-c3ccncc3)cc1)n2[C@@H]1O[C@H](CO)[C@@H](O)[C@H]1O |  | 2.7 µM | inactive |  |  |  |  |

Now from value to compound, other results behind:

| IC50 [1] | IC50 [2] | inhibition [3] | inhibition [4] | inhibition [5] | solubility at 1 h [6] | Compound | Activity [7] |
| --- | --- | --- | --- | --- | --- | --- | --- |
| > 1000 µM | 20.1 µM |  | 18% |  |  | O=c1[nH]cnc2c1nc(NCc1ccc(-c3ccccc3)c(OCCCCO)c1)n2[C@@H]1O[C@H](CO)[C@@H](O)[C@H]1O |  |
| 60 µM | 1.6 µM |  |  |  |  | Nc1ncnc2c1nc(NCc1ccc(-c3ccccc3)c(OCCCCCO)c1)n2[C@@H]1O[C@H](CO)[C@@H](O)[C@H]1O |  |
| 38 µM | 0.94 µM |  |  |  | 190 µg/mL (≈ 354 µM) | Nc1ncnc2c1nc(NCc1ccc(-c3ccccc3)c(OCCCCO)c1)n2[C@@H]1O[C@H](CO)[C@@H](O)[C@H]1O | 42% |
